Experimental data from the RNAGym collection of RNA variant scans (doi:10.1038/s41586-018-0170-7).

B1: tRNA (parent)
chain: GUUCCGUUGGCGUAAUGGUAACGCGUCUCCCUCCUAAGGAGAAGACUGCGGGUUCGAGUCCCGUACGGAACG

Variants of: B1
Assay: yeast fitness, log relative to wild type (ln ratio); higher = fitter; tRNA-Arg(CCU), competitive growth, 37 C, 1 M NaCl
In short: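 Two independent transformations put a combinatorial tRNA-Arg(CCU) variant library on a HIS3 centromeric plasmid into BY4742 lacking the chromosomal gene. Pools were grown in SC-HIS at 30 °C for 4 generations, then in SC-HIS 1M NaCl at 37 °C for ~6.5 generations (~26.5 h), with three outputs taken per input. Fitness compares a genotype's generations with the wild type's as a natural log ratio. Those generations are OD-scaled log2 output/input frequencies, inverse-variance weighted across replicates, from 125 bp paired-end Illumina counts.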

Variant | yeast fitness (ln)
U2G G6A C27U A43C A69G A70U | -0.279
U2G G6A C27U A43C A69G A70G | -0.168
U2G G6A C27U A43C C66U A70G C71U | -0.29
U2G G6A C27U C46U A70U | -0.106
U2G G6A C27U C46U A70G | -0.0986
U2G G6A C27U C66U A70U | -0.0165
U2G G6A C27U C66U A70G | -0.227
U2G G6A A43C C46U A70G C71U | -0.209
U2G G6A C71U | -0.0566
U2G G6A C27U C66U A70G C71U | -0.203
U2G G6A C46U A70U C71U | -0.449
U2G G6A A43C C46U A69G A70U | -0.123
U2G G6A A43C C46U A69G A70G | -0.169
U2G G6U A43C A70U C71U | -0.215
U2G G6A C27U A70U C71U | -0.144
U2G G6A A43C C66U A69G A70G C71U | -0.304
U2G C46U C66A A70G C71U | -0.116
U2G G6A A43C C46U A69G A70G C71U | -0.226
U2G G6A A43C C46U C66U | -0.147
U2G G6A A43C C46U C66A | -0.141
U2G G6A C46U C66U A69G C71U | -0.155

Variant | yeast fitness (ln)
U2G G6A C27U A43C C66A A69G A70U C71U | -0.548
U2G G6A C27U A43C C46U C66A A69G C71U | -0.283
U2G G6A C66U A70G C71U | -0.253
U2G G6A C27U C46U C66A A70U C71U | -0.167
U2G G6A A43C A69G A70G | -0.185
U2G G6A A43C A69G A70U | -0.171
U2G G6A C27U A43C C46U A69G A70U C71U | -0.384
U2G G6A A43C C71U | -0.195
U2G G6A C27U A43C C46U C66U C71U | -0.282
U2G G6U A43C A69G C71U | -0.402
U2G C71U | -0.0549
U2G G6A C66A C71U | -0.139
U2G G6A A43C C46U C66U A70U C71U | -0.175
U2G G6A A70G C71U | -0.142
U2G G6A C66U A69G A70G C71U | -0.161
U2G G6A C46U C66U A69G A70G | -0.442
U2G G6A C46U C66U A69G A70U | -0.00305
U2G C46U C66U A69G C71U | -0.209
U2G G6A C27U A69G | -0.24
U2G C46U C66A A69G C71U | -0.191
U2G G6A C66A A70U C71U | -0.123

Variant | yeast fitness (ln)
U2G C66A A69G C71U | -0.145
U2G G6A C27U C46U C66U | -0.206
U2G G6A C27U C46U C66A | -0.0567
U2G G6A C66U A70U C71U | -0.0405
U2G G6A C27U A43C C66A A69G A70G C71U | -0.366
U2G G6A C27U C46U C66U A69G | -0.215
U2G G6A C27U A43C | -0.0726
U2G G6A C27U A43C A69G C71U | -0.391
U2G G6A C27U A43C C46U C66A A69G A70U | -0.187
U2G G6A C66U A69G C71U | -0.217
U2G G6A A43C C46U C66U A69G C71U | -0.303
U2G G6A A43C C46U C66A A69G C71U | -0.341
U2G G6A C46U C66U A70U C71U | -0.0272
U2G C46U C66U C71U | -0.115
U2G G6A C27U A43C C46U C66U | -0.102
U2G G6A C27U A43C C46U C66A | -0.189
U2G G6A C46U C66U A69G A70U C71U | -0.385
U2G G6A C27U C46U A69G | -0.149
U2G G6U A43C C46U A69G A70U C71U | -0.426
U2G G6A C27U C66U C71U | -0.238
U2G G6A C46U C66A A70G | -0.056

Variant | yeast fitness (ln)
U2G G6A C46U C66A A70U | -0.059
U2G G6A A43C C66A A69G A70U C71U | -0.329
U2G G6A C27U C46U A69G A70G | -0.174
U2G G6A C27U C46U A69G A70U | -0.133
U2G G6A C46U A69G A70U C71U | -0.272
U2G C66A A69G A70G C71U | -0.152
U2G C46U A69G A70U | 0.00211
U2G C46U A69G A70G | -0.131
U2G G6A A70U | -0.0249
U2G G6A A70G | -0.114
U2G G6A C27U A43C C66A A70G C71U | -0.23
U2G G6U A43C A70G C71U | -0.282
U2G G6A C27U C46U C66U A69G A70U | -0.0313
U2G G6A C27U C46U C66U A69G A70G | -0.199
U2G G6A C27U A43C C66A A70U C71U | -0.473
U2G G6A C66U A69G A70G | -0.448
U2G G6A C66U A69G A70U | -0.00753
U2G G6A C46U C66A A69G A70U | -0.0517
U2G G6A A69G A70U C71U | -0.264
U2G C46U C66A A70U | -0.0904
